Source: PubChem BioAssay
Runt-CBFb FRET = Runt domain-CBFb interaction inhibition | inhibition, % at 20 µM | Cerulean-Runt/Venus-CBFb FRET ratio 530/480, 1 h | Q01196+Q13951 | actives 0.46% (n = 220,000);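 active = inhibition over about 50% at 20 µM in the single-dose screen, limit read from the data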;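 also: 0% = DMSO wells and 100% = excess unlabeled CBFb competitor control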
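Schedule: protein complex preformed 1 h, compound exposure 1 h, room temperature, dark; test system: Cerulean-labeled Runt domain protein; amount: 100 nM per protein; buffer or medium: Tris 50 mM pH 7.5, KCl, K2SO4, 0.01% BSA; read-out: loss of energy transfer signal; detection: FRET fluorescence; controls: 5 µM unlabeled CBFb as full-inhibition high control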
RanGTP-Imp inh = inhibitors of RanGTP-importin-beta interaction, primary screen, biochemical, FRET, CFP-Ran, YFP-importin-beta, homogeneous. actives 1.1% (n = 300,000). cell-free CFP-Ran/YFP-importin-beta FRET ratio. inhibition, % (no concentration beside the values). AID 2216;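 active = more than half of the replicate wells show a fall in the fluorescence ratio signal beyond about 16%, limit read from the data, passing the limit was not always enough; inconclusive = exactly half of the replicate wells pass the set limit; inactive = fewer than half of replicates pass the limit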;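 also: 0% = DMSO wells and 100% = Ran loaded with GDP instead of GTP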
Runt-SMMHC FRET = blocks binding of human RUNX1 Runt domain to CBFb-SMMHC; Q01196+Q13951; inhibition, % at 20 µM; AID 1434; actives 0.74% (n = 220,000); Cerulean-Runt/Venus-CBFb-SMMHC FRET ratio 530/480, 1 h;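 active = mean inhibition across duplicate retests at 20 µM reaching about 50%, limit read from the data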;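 also: 0% = DMSO wells and 100% = wells with excess untagged CBFb-SMMHC; inhibitors lower the FRET ratio by blocking Runt binding to CBFb-SMMHC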
EBV gp42 block = EBV gp42 inhibition | AID 1085 | Fluorescence polarization binding assay, mP read-out | actives 0.42% (n = 220,000) | Q1HVG2 | inhibition, % (tested at 21.74 µM)
MEX-5 binding = C. elegans MEX-5 TCR-2 RNA binding activity; MEX-5/FITC-TCR2 RNA binding, fluorescence polarization; stronger effect = lower value; activity score (negative = inhibition of binding), % at 10 µM; actives 0.38% (n = 300,000);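 active = inhibition past about -25% in most replicates, and total fluorescence under double the plate's negative control median, limit read from the data; inconclusive = replicates evenly split on the limit, or fluorescence at least double controls; inactive = too little inhibition in most replicates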;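 also: 0% = DMSO and -100% = 5 µM competing unlabeled TCR2 RNA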
Target sequence (Q9XUB2 whole entry, looked up): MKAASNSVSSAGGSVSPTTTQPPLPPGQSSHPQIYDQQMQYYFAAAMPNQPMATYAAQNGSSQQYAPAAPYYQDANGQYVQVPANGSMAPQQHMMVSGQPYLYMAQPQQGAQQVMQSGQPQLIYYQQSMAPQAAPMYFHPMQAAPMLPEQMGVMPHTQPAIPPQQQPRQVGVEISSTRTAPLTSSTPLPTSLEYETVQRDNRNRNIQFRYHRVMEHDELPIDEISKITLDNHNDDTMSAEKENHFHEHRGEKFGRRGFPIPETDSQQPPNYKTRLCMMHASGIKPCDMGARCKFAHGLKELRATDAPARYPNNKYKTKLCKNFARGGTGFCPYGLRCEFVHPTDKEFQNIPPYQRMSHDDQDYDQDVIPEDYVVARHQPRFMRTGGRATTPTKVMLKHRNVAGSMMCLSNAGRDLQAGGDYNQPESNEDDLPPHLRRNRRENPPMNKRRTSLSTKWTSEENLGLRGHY
PKD1 kinase inh = PKD1 (human) kinase inhibition; PKD1 kinase fluorescence polarization assay; actives 0.056% (n = 200,000); inhibition, % (test concentration not listed); AID 797; Q15139
An asterisk follows results filed as active; i = inactive; ? = inconclusive; . = no result given. In the library only some 2% were active in any assay of this set; here they are far more common. Rule as the data show it, unless noted: active = inhibition above about 50%; inactive = the rest.

SMILES | Runt-CBFb FRET | RanGTP-Imp inh | Runt-SMMHC FRET | EBV gp42 block | MEX-5 binding | PKD1 kinase inh
O=C(Nc1ccncc1)Nc1cccc(F)c1 | . | 2 | . | . | 3 | .
CN(C)/C=C/C(=O)c1ccc2noc(-c3ccccc3)c2c1 | . | 5 | . | . | -6 | .
N#Cc1cnn2ccn(C3OC(CO)C(O)C3O)c12 (stereo not drawn) | 0 | -3 | -2 | -7 | -2 | .
NC(=O)c1ccsc1N | 8 | . | -1 | 9 | -35* | -9
CCCCN(C)C(=O)CCC(=O)NNc1nc2ccccc2c2nc(C)nn12 | 2 | 1 | 5 | 5 | -32* | 2
CC1=NN(c2cccc(C(=O)O)c2)C(=O)/C1=C\C=C\c1ccco1 | 28 | -9 | 22 | 18 | -27* | -1
CS(=O)(=O)N(CCCC(=O)N1CCCCCC1)c1cccc(Cl)c1 | . | 4 | . | . | -1 | .
Cc1ccc(NC2=CC(=O)CC(C)(C)C2)cc1F | . | 5 | . | . | 1 | .
Cc1ccc(CSc2ncnc3ccccc23)cc1 | -6 | -3 | 0 | 7 | 2 | -3
Cc1cc(C(=O)Nc2ccon2)ccc1[N+](=O)[O-] | . | -6 | . | . | 3 | .
Nc1ccc(C(=O)O)c(O)c1 | 3 | -5 | -3 | -11 | -9 | -6
Cc1cc2oc(=O)cc(CN(C)Cc3ccccc3Cl)c2cc1C | . | 2 | . | . | 1 | .
Cn1c2ccccc2c(=O)c2cc(C#Cc3ccsc3)ccc21 | . | 73* | . | . | -1 | .
COc1ccc(C2C(C(=O)c3cccs3)=C(O)C(=O)N2c2nnc(C)s2)cc1OC (stereo not drawn) | 11 | -11 | -7 | 91* | -60* | -4
O=C(NC1CCSc2ccccc21)c1ccccc1Br (stereo not drawn) | . | 5 | . | . | -5 | .
Cc1nc(S/C(=C/c2ccc(-c3ccc(Cl)cc3)o2)C(=O)O)n[nH]1 | 8 | -12 | -69 | -32 | 1 | -10
O=c1oc2ccccc2nc1/C=C(\O)c1ccc(Br)cc1 | 23 | -2 | -11 | 64* | -1 | .
COC(=O)/C(C#N)=C/c1c(N2CCN(c3ccc(OC)cc3)CC2)nc2c(C)cccn2c1=O | . | 34* | . | . | 2 | .
COc1ccc(OC)c(/C=c2\sc3nc(-c4cccs4)nn3c2=O)c1 | -3 | -4 | -32 | 135* | -51* | -1
COc1ccccc1CNC(=O)c1ccncc1 | . | 23* | . | . | 1 | .
O=C(O)CCC(=O)N1CCc2cc(S(=O)(=O)NCc3ccc(Cl)cc3)ccc21 | . | -1 | . | . | -2 | .
Cc1ccccc1Cn1ccc(NC(=O)c2cc3nc(-c4ccco4)cc(C(F)(F)F)n3n2)n1 | 5 | 54* | -4 | . | 1 | -8
CCCCOc1ccc2c(c1)/C(=C(\C(Cl)=C(Cl)Cl)[N+](=O)[O-])N2 | -10 | -100 | -31 | 56* | -59* | 2
CCn1c(C)c(C(C)=O)c(N2CCN(c3ccc(F)cc3)CC2)nc1=S | 23 | 20* | 0 | -1 | 1 | -6
CCOC(=O)c1cc2c(=O)n3ccccc3nc2n(C)c1=NC(=O)c1c(-c2c(F)cccc2Cl)noc1C | . | ? | . | . | -3 | .
SMILES | Runt-CBFb FRET | RanGTP-Imp inh | Runt-SMMHC FRET | EBV gp42 block | MEX-5 binding | PKD1 kinase inh
CN(C)c1c(N)c(=O)oc2ccccc12 | 0 | -1 | -4 | -11 | -1 | 6
CC(C)Oc1ccc(C2CC(=O)N(c3cccc(Br)c3)C2=O)cc1 (stereo not drawn) | 3 | -1 | 0 | -6 | 2 | .
CCc1c(C)nc2nc(SCc3ccccc3)[nH]n2c1=O | . | -4 | . | . | 0 | .
CC(C)CCn1c(O)c(N=Nc2ccccn2)c2ccccc21 | -10 | -4 | -10 | 4 | -13 | -8
C#CCOc1c(Cl)cc(C2C3=C(CCCC3=O)N(CC(=O)O)C3=C2C(=O)CCC3)cc1OC | . | 127* | . | . | 0 | .
COc1ccccc1CNC(=O)CCNC(=O)C1CCN(S(=O)(=O)c2ccccc2)CC1 | . | ? | . | . | -2 | .
CCOC(=O)c1ccc(Nc2ccc([N+](=O)[O-])cn2)cc1 | -41 | 19* | -35 | -14 | 0 | -12
